Experimental data published in the EternaBench riboswitch data.

Tested on: MS2 coat protein
Assay: apparent Kd, MS2 coat protein; higher = weaker binding; RNA-MaP array; FMN 200 µM where present
Outline: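 Green signal from SNAP-549-labelled MS2 coat protein was normalised to red-channel RNA signal and to the median Fmax of control clusters. The protein was titrated from 0.7 or 1.5 nM, doubling to 3 µM, without and then with constant ligand, over designs transcribed by stalled E. coli RNA polymerase on Illumina sequencing-chip clusters, in 100 mM Tris-HCl pH 7.5, 80 mM KCl, 4 mM MgCl2, BSA, DTT, yeast tRNA and Tween-20. The apparent Kd is the median of filtered per-cluster binding-curve fits.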

[1] = designed as: OFF switch for flavin mononucleotide, no ligand
[2] = ligand present: flavin mononucleotide, designed as: OFF switch for flavin mononucleotide
[3] = designed as: ON switch for flavin mononucleotide, no ligand
[4] = ligand present: flavin mononucleotide, designed as: ON switch for flavin mononucleotide

| Sequence | apparent Kd [1] [µM] | apparent Kd [2] [µM] | apparent Kd [3] [µM] | apparent Kd [4] [µM] |
| --- | --- | --- | --- | --- |
| AGUGUGUGGCAGGAUAUGCUGUUGAUUCGGGCAGCAGAAGGGUCUACAUGAGGAUCACCCAUGUAAGCGGUUGA | 0.257 | 0.413 | – | – |
| AGUUGGCGAGGAUAUACAUGAGGAUCACCCAUGUGAGAGAAUAAAGUGAGGAAGAAAAGUAGAAGGCGCUGACA | 0.0478 | 0.154 | – | – |
| AGUUUUGUACAUGAGGAUCACCCAUGUUAAUAUGUGGUAGUCAGAAGGCAUUGUUAGAGUAUAUAUGAGGAUAUGAUUAGUCAG | – | – | 0.0583 | 0.0279 |
| AUAAAACAAAACCACACAUGAGGAUCACCCAUGUCAAGAUUACAGGAUAUCCGGCAGAGAUGCAAGGAGAAGGGUGAUCCCAAA | – | – | 0.0173 | 0.0569 |
| AUAAAACAUGAGGAUCACCCAUGUCAACAAAGUCGAGGAUAUGGGCAAAGAAAAUAAGAACCAGAAGGCGAAUAAU | – | – | 0.26 | 0.045 |
| AUAAAACAUGAGGAUCACCCAUGUCAACAAAGUCGAGGAUAUGGGCAAAUAAAAUAAGAACCAGAAGGCGUAUAAU | – | – | – | 0.0943 |
| AUAAGUGCAGGAUAUACGAAAUGCUAGCGAAAGCUAGCAUAACAUGAGGAUCACCCAUGUAGAAGGGCACAAUA | 0.0284 | 0.0215 | – | – |
| AUAAUACAUGAGGAUCACCCAUGUAAUUUAACUUGUAAGAUCAAGGAUAUCAGCUCGAUUAGAGCUGAGAAGGUGAUCACAUGU | – | – | 0.154 | 0.229 |
| AUAAUUUUAUAUAUCAUUUUAAUCAGAAGGCAUAACAUGAGGAUCACCCAUGUAAAUUAUUGUUAUGAGGAUAUGAAUUGGUUA | 0.0144 | 0.0548 | – | – |
| AUAAUUUUGUAGAAGGUACGUGAUUAGUCAAAGUAAGGAUAUACUGACAUGAGGAUCACCCAUGUUUUAAUAGUUAACAGUUCU | – | – | 0.0129 | 0.00799 |
| AUACAUGAGGAUCACCCAUGUAAUUAAUUAAUUAAUAAGAUCAAGGAUAUCAGCUCGAAUAGAGCUGAGAAGGUGAUCACAUGU | – | – | 0.24 | 0.266 |
| AUACAUGAGGAUCACCCAUGUUACAUGGCCUUGAUAGAUUGUAGAAGGAUGUUAUUAUUAAUUUCAUAGGAUAUACUAUUUAGU | 0.106 | 0.0839 | – | – |
| AUAGAAGUCUAGAAGGACCUAGCUGUAUACCGUCGAGGUAUAUAGCUAGGUAGGAUAUGGGACAUGAGGAUCACCCAUGUGUUG | – | – | 0.0329 | 0.00919 |
| AUAGCAUACCGAGGAUAUUCAUAUAAUAAAUAAACAUGAGGAUCACCCAUGUGGCGAAAGCCUAGGGAGAAGGCGGAAUGCUAC | – | – | 0.225 | 0.0253 |
| AUAGUGCCGGAGAAGGACGUACCACAUGUUGAUCACCGAUAUAAGGAACGUAGGAUAUUCGACAUGAGGAUCACCCAUGUGGAU | – | – | 0.101 | 0.0647 |
| AUAGUGCGCGAGAAGGACGUACCACAUGUGGAUCACCUAUAUAAGGAACGUAGGAUAUUGCACAUGAGGAUCACCCAUGUGGAU | – | – | 0.0414 | 0.0341 |
| AUAUAACCUAGCAAAAUUUAAUAACAUGAGGAUCACCCAUGUAGAAGGCUGUCCUAAAAUAGGACAGAGGAUAUACGUGCUAGG | 0.00543 | 0.00673 | – | – |
| AUAUAGCGAGGAUAUACAUGAGGAUCACCCAUGUGGUAGUAGAUACGGUAGGGCUAGUGUAGAAGGUGUUAUGA | 0.139 | 0.0879 | – | – |
| AUAUAUAUCCAGAAGGUGCCAGCGAGAGCUGCACAUGAGGAUCACCCAUGUUGUCGGUGACGACGCAAGGAUAUGGAUAUAUAU | – | – | 0.0282 | 0.00743 |
| AUAUCAUACCAAGGAUAUUUAAGAUUUGUGUAGACAUGAGGAUCACCCAUGUGGCGUUAGUCACGGGAGAAGGUGGUAUGAUAU | – | – | 0.978 | 0.205 |
| AUAUCCGAAGCAGGAUAUCGACGAGGUGUCGAGGUAGAGCGUACUCACAUGAGGAUCACCCAUGUCGAGAAGGGCUACAGGAUA | 0.0278 | 0.0522 | – | – |
| AUAUCUUACCAAGGAUAUUUAAGAUUUGUGUAGACAUGAGGAUCACCCAUGUGGCGUUAGUCACGGGAGAAGGUGGUUUGAUAU | – | – | 0.141 | 0.648 |
| AUAUGAUAGAUAGGAUAUACAGAUGAAUAAUAAGUAGAAGGAUCAAAUGGGAAUUAUACAUGAGGAUCACCCAUGUUUUUGAAU | – | – | 0.045 | 0.0336 |
| AUAUGAUAGAUAGGAUAUACAUUGGAUUUAAAAGUAGAAGGAUCAAGUGGGAAUUAUACAUGAGGAUCACCCAUGUUUUUGGAU | – | – | 0.059 | 0.0467 |
| AUAUGCCAUGUAAGGAUAUACUGGAGCAUAAGCUCGUAGAAGGUACAUGAGGAUCACCCAUGUGGACCCGACAC | 0.0299 | 0.0349 | – | – |
| AUAUUGUGAGGAUAUGAACUUUGUAUCGAAAGAUACUAAGUUCAGAAGGCACAUGAGGAUCACCCAUGUUUCUC | 0.0823 | 1.13 | – | – |
| AUAUUUAUAUAUUUGGCAAGAAUCAGAAGGCGUUACAUGAGGAUCACCCAUGUUUUGUAUAGUAACGAGGAUAUGAUAUGGAAA | 0.0188 | 0.0142 | – | – |
| AUCAGCACGUGAGGAUAUGCGUCACUGCGAAAGCAGUACGGUAAGAUCACAUGAGGAUCACCCAUGUAGAAGGCACGAGCUGAU | 0.0166 | 0.0381 | – | – |

| Sequence | apparent Kd [1] [µM] | apparent Kd [2] [µM] | apparent Kd [3] [µM] | apparent Kd [4] [µM] |
| --- | --- | --- | --- | --- |
| AUCAGCUAGUCAGGAUAUACGUCACUGCGUCAGCAGUGUGGUAAGAUCACAUGAGGAUCACCCAUGUAGAAGGGACGAGCUGAU | 0.0142 | 0.295 | – | – |
| AUCAGCUCGUCAGGAUAUACAUCACUGCUUCGGCAGUGUAUCUUAACAACAUGAGGAUCACCCAUGUAGAAGGGACGAGCUGAU | 0.0176 | 0.0245 | – | – |
| AUCAGCUCGUCAGGAUAUACGGCACUGCGUCAGCAGUGUGGUAAGAUCACAUGAGGAUCACCCAUGUAGAAGGGACGAGCUGAU | 0.00806 | 0.0846 | – | – |
| AUCAGCUCGUCAGGAUAUACGUCACUCCGUCAGCAGUGUGGUAAGAUCACAUGAGGAUCACCCAUGUAGAAGGGACGAGCUGAU | 0.0295 | 0.253 | – | – |
| AUCAGCUCGUCAGGAUAUACGUCACUGCGUCAGCAGUGUGGUAAGAUCACAUGAGGAUCACCCAUGUAGAAGGGACGAGCUCAU | 0.0139 | 0.322 | – | – |
| AUCAGCUCGUCAGGAUAUACGUCACUGCGUCAGCAGUGUGGUAAGAUCACAUGAGGAUCACCCAUGUAGAAGGGACGAGGUGAU | 0.0149 | 0.265 | – | – |
| AUCAGCUCGUCAGGAUAUACGUCACUGCGUCAGCAGUGUGGUAAGAUCACAUGAGGAUCACCCAUGUAGAAGGGACUAGCUGAU | 0.0148 | 0.294 | – | – |
| AUCAGCUCGUCAGGAUAUACGUCACUGCGUCAGCAGUGUGGUAAGGUCACAUGAGGAUCACCCAUGUAGAAGGGACGAGCUGAU | 0.0094 | 0.117 | – | – |
| AUCAGCUCGUCAGGAUAUACGUCACUGCGUCAGCAGUGUGGUAAUAUCACAUGAGGAUCACCCAUGUAGAAGGGACGAGCUGAU | 0.00527 | 0.00628 | – | – |
| AUCAGCUCGUCAGGAUAUACGUCACUGCUUCGGCAGUGUGGUAAGAUCACAUGAGGAUCACCCAUGUAGAAGGGACGAGCUGAG | 0.0132 | 0.26 | – | – |
| AUCAGCUCGUCAGGAUAUAUGUCACUGCGUCAGCAGUGUGGUAAGAUCACAUGAGGAUCACCCAUGUAGAAGGGACGAGCUGAU | 0.0307 | 0.0788 | – | – |
| AUCAGCUUGUCAGGAUAUGCGUGUCAACGAAAGUAGACAAUCUUAAUAACAUGAGGAUCACCCAUGUAGAAGGGACGAGCUGAU | 0.0182 | 0.0203 | – | – |
| AUCAUGUGAGGAUAUGUGAUCAACCUUCUAUAUAGAUGAUGACAGAAGGCACAUGAGGAUCACCCAUGUAGAUC | 0.0907 | 0.0218 | – | – |
| AUCCUACAUGAGGAUCACCCAUGUGACGCCUCGAUAGGAUAUGCGUGUGCCUUGGCGCAUGCAGAAGGAUUGUUGC | – | – | 0.149 | 0.195 |
| AUCGGCCCGUAGAAGGGUGACAUGAGGAUCACCCAUGUGCCGCGUGCAUUUAUGCCUCCGCGGCCACAGGAUAUACGGAGUUGA | – | – | 0.061 | 0.05 |
| AUCUCAGGACGAGGAUAUCAAUACAUGAGGAUCACCCAUGUAUUACUACUGUGAUCCUUCAAGGCUGAGAAGGCGUCCCAAAUG | 0.0207 | 0.0378 | – | – |
| AUCUUGUAAGGAUAUCUUACAAGUGACUUCGGUCACAGUUAAGAGAAGGUACAUGAGGAUCACCCAUGUAUAAC | 0.0264 | 0.023 | – | – |
| AUCUUGUCAGGAUAUCGUACAAUAUGGAAAACAUAGAGGUACGAGAAGGGACAUGAGGAUCACCCAUGUAAAAC | 0.0402 | 0.0846 | – | – |
| AUGAGGUCAGGAUAUGCAUGGCGGGACUUGCGUCGUGGCGUGCAGAAGGGACAUGAGGAUCACCCAUGUGGAGA | 0.104 | 0.325 | – | – |
| AUGAGGUCAGGAUAUGCAUGGCGGGACUUGCGUCGUGGCGUGGAGAAGGGACAUGAGGAUCACCCAUGUGGAGA | 0.0846 | 0.0761 | – | – |
| AUGAGGUUAGGAUAUACAUGAGGAUCACCCAUGUUGGAGAAGGAAAUGUAAGUAGCGAGUAGAAGGAACGGAGC | 0.047 | 0.0433 | – | – |
| AUGCCUUAUGUAGGAUAUGCAUAGAGUUGCUAUGCAGAAGGACAUGAGGAUCACCCAUGUAUGUAUACCAUACAUAUCUGGCAU | 0.0356 | 0.316 | – | – |
| AUGCUAGUGUGAGGAUAUCAACAUGAGGAUCACCCAUGUUGGAAGUACACGACAUGCGGUACAGGUGAGAAGGUACAUUAGCAU | 0.0274 | 0.0532 | – | – |
| AUGGACGUCGUAGGAUAUGUAGGAUUCUCGUACAUGAGGAUCACCCAUGUUGACGUCAAGGUCGGACAGAAGGGCGGUGUCUAU | – | – | 0.584 | 0.0654 |
| AUGGAUAUCACAGGAUAUGCUAUGGAUACCAUAGCAGAAGGGUGAUCCAUCCUAUGGCUGCACAUGAGGAUCACCCAUGUGUCC | – | – | 0.107 | 0.0111 |
| AUGGAUAUCACAGGAUAUGCUAUGGAUACCAUAGCAGAAGGGUGAUCCAUCCUAUGUGAGCACAUGAGGAUCACCCAUGUGUCC | – | – | 0.123 | 0.0232 |
| AUGGUUCACUCAGGAUAUGUAUCACCUCGUUACCAACAUGAGGAUCACCCAUGUCCGUGGCUCGGACAGAAGGGAGAAGAACCG | – | – | 0.581 | 0.232 |
